Assay results from ChEMBL document CHEMBL2203243, “Synthesis and biological evaluation of novel benzimidazole derivatives and their binding behavior with bovine serum albumin” (Eur J Med Chem, 2012).
≈ marks a conversion by molar mass, not a printed value.

Tests used:
Candida [1] = experiment: Antimicrobial activity against Candida mycoderma by microbroth dilution method; assay type: functional
Method in brief: (§1)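 Two-fold serial broth microdilution in 96-well microtest plates, run against four Gram-positive strains, five Gram-negative strains and two fungi.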

[2] = Antimicrobial activity against Eberthella typhosa by microbroth dilution method; assay type: functional; method in brief: as §1
Candida albicans = experiment: Antimicrobial activity against Candida albicans by microbroth dilution method; assay type: functional; method in brief: as §1
Bacillus = experiment: Antimicrobial activity against Bacillus proteus by microbroth dilution method; assay type: functional; method in brief: as §1
Pseudomonas aeruginosa [3] = experiment: Antimicrobial activity against Pseudomonas aeruginosa by microbroth dilution method; assay type: functional; method in brief: as §1
Shigella dysenteriae = experiment: Antimicrobial activity against Shigella dysenteriae by microbroth dilution method; assay type: functional
Escherichia coli [4] = experiment: Antimicrobial activity against Escherichia coli DH52 by microbroth dilution method; assay type: functional; method in brief: as §1
Micrococcus luteus = experiment: Antimicrobial activity against Micrococcus luteus ATCC 4698 by microbroth dilution method; assay type: functional; method in brief: as §1
Bacillus subtilis = experiment: Antimicrobial activity against Bacillus subtilis by microbroth dilution method; assay type: functional; method in brief: as §1
Staphylococcus aureus [5] = experiment: Antimicrobial activity against Staphylococcus aureus ATCC 25923 by microbroth dilution method; assay type: functional; method in brief: as §1
Staphylococcus aureus [6] = experiment: Antimicrobial activity against methicillin-resistant Staphylococcus aureus N315 by microbroth dilution method; assay type: functional
[7] = Lipophilicity, log P of the compound by UV-Vis spectrophotometric method based saturation shake flask assay; assay type: physicochemical; settings: octanol/water
Method in brief: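 Log P measured by the traditional saturation shake-flask partition, with compound quantified by UV-vis spectrophotometry.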

Pseudomonas aeruginosa [8] = experiment: Potency index, ratio of MIC of chloromycin to MIC of compound against Pseudomonas aeruginosa by microbroth dilution method; assay type: functional
Escherichia coli [9] = experiment: Potency index, ratio of MIC of chloromycin to MIC of compound against Escherichia coli DH52 by microbroth dilution method; assay type: functional
Staphylococcus aureus [10] = experiment: Potency index, ratio of MIC of chloromycin to MIC of compound against methicillin-resistant Staphylococcus aureus N315 by microbroth dilution method; assay type: functional
Albumin = Albumin (Bos taurus, UniProt P02769); experiment: Binding affinity to BSA at pH 7.4 by UV-vis absorption spectroscopic method; assay type: ADME; settings: cattle, isolated protein
Albumin, sequence (P02769 whole entry): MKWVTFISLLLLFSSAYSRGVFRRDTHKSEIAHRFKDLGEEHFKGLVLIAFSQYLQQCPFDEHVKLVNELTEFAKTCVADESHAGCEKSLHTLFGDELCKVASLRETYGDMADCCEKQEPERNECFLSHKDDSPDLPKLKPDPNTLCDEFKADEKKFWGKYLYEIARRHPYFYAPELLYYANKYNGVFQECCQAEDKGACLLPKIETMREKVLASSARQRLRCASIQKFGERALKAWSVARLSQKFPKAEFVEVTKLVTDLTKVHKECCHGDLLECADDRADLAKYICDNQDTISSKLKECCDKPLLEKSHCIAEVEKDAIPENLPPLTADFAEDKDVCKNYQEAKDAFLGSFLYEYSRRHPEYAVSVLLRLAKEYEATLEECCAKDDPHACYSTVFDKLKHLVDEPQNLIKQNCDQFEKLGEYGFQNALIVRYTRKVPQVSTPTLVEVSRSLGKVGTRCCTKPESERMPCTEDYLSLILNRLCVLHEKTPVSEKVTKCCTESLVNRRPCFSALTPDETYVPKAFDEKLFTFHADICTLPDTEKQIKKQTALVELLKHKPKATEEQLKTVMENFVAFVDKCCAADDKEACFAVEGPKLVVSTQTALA

Candida [11] = experiment: Potency index, ratio of MIC of fluconazole to MIC of compound against Candida mycoderma by microbroth dilution method; assay type: functional

SMILES | MIC (Candida [1]) [µg/mL] | MIC [2] [µg/mL] | MIC (Candida albicans) [µg/mL] | MIC (Bacillus) [µg/mL] | MIC (Pseudomonas aeruginosa [3]) [µg/mL] | MIC (Shigella dysenteriae) [µg/mL] | MIC (Escherichia coli [4]) [µg/mL] | MIC (Micrococcus luteus) [µg/mL] | MIC (Bacillus subtilis) [µg/mL] | MIC (Staphylococcus aureus [5]) [µg/mL] | MIC (Staphylococcus aureus [6]) [µg/mL] | logP [7] | logP ([7]; read-out: logP) | Ratio (Pseudomonas aeruginosa [8]) | Ratio (Escherichia coli [9]) | Ratio (Staphylococcus aureus [10]) | Activity (Albumin) | Ratio (Candida [11])
Cc1c(C(=O)NNCc2nc3ccccc3n2Cc2ccc(F)cc2)sc(C(=O)NNCc2nc3ccccc3n2Cc2ccc(F)cc2)c1C.Cl | 8 | 256 | 64 | 128 | 64 | 8 | 16 | 64 | 16 | 256 | 32 | – | – | – | – | – | – | –
Cc1c(C(=O)NN)sc(C(=O)NN)c1C | 512 (≈ 2240 µM) | 512 (≈ 2240 µM) | 512 (≈ 2240 µM) | > 512 | > 512 | 512 (≈ 2240 µM) | 512 (≈ 2240 µM) | 512 (≈ 2240 µM) | > 512 | > 512 | > 512 | -1.41 | – | – | – | – | – | –
Cc1c(C(=O)NNCc2nc3ccccc3[nH]2)sc(C(=O)NNCc2nc3ccccc3[nH]2)c1C | 256 (≈ 524 µM) | 512 (≈ 1050 µM) | > 512 | 256 (≈ 524 µM) | > 512 | 512 (≈ 1050 µM) | 512 (≈ 1050 µM) | 256 (≈ 524 µM) | 128 (≈ 262 µM) | > 512 | > 512 | – | 1.25 | – | – | – | – | –
Cc1c(C(=O)NN)sc(C(=O)NNCc2nc3ccccc3[nH]2)c1C | 128 (≈ 357 µM) | 64 (≈ 179 µM) | 256 (≈ 714 µM) | 128 (≈ 357 µM) | 256 (≈ 714 µM) | 512 (≈ 1430 µM) | 512 (≈ 1430 µM) | 128 (≈ 357 µM) | 64 (≈ 179 µM) | 256 (≈ 714 µM) | 256 (≈ 714 µM) | – | 0.84 | – | – | – | – | –
CCCn1c(CNNC(=O)c2sc(C(=O)NNCc3nc4ccccc4n3CCC)c(C)c2C)nc2ccccc21 | 256 (≈ 447 µM) | 256 (≈ 447 µM) | 512 (≈ 894 µM) | 256 (≈ 447 µM) | 128 (≈ 223 µM) | 256 (≈ 447 µM) | 256 (≈ 447 µM) | 256 (≈ 447 µM) | 256 (≈ 447 µM) | 512 (≈ 894 µM) | 32 (≈ 55.9 µM) | – | 3.7 | – | – | – | – | –
CCCCCCn1c(CNNC(=O)c2sc(C(=O)NNCc3nc4ccccc4n3CCCCCC)c(C)c2C)nc2ccccc21 | 32 (≈ 48.7 µM) | 64 (≈ 97.4 µM) | 32 (≈ 48.7 µM) | 64 (≈ 97.4 µM) | 32 (≈ 48.7 µM) | 64 (≈ 97.4 µM) | 8 (≈ 12.2 µM) | 64 (≈ 97.4 µM) | 32 (≈ 48.7 µM) | 32 (≈ 48.7 µM) | 4 (≈ 6.09 µM) | – | 6.62 | – | – | – | – | –
CCCCCCCCn1c(CNNC(=O)c2sc(C(=O)NNCc3nc4ccccc4n3CCCCCCCC)c(C)c2C)nc2ccccc21 | 4 (≈ 5.61 µM) | 64 (≈ 89.8 µM) | 16 (≈ 22.4 µM) | > 512 | 16 (≈ 22.4 µM) | 16 (≈ 22.4 µM) | 32 (≈ 44.9 µM) | 16 (≈ 22.4 µM) | 32 (≈ 44.9 µM) | 32 (≈ 44.9 µM) | 8 (≈ 11.2 µM) | – | 8.19 | – | – | – | – | –
CCCCCCCCCCn1c(CNNC(=O)c2sc(C(=O)NNCc3nc4ccccc4n3CCCCCCCCCC)c(C)c2C)nc2ccccc21 | 2 (≈ 2.6 µM) | 4 (≈ 5.2 µM) | 4 (≈ 5.2 µM) | 8 (≈ 10.4 µM) | 4 (≈ 5.2 µM) | 8 (≈ 10.4 µM) | 4 (≈ 5.2 µM) | 16 (≈ 20.8 µM) | 4 (≈ 5.2 µM) | 2 (≈ 2.6 µM) | 2 (≈ 2.6 µM) | ND(Insoluble) | – | 8 | 8 | 8 | Active | 2
O=C(N[C@H](CO)[C@H](O)c1ccc([N+](=O)[O-])cc1)C(Cl)Cl [CHLORAMPHENICOL] | – | 32 (≈ 99 µM) | – | 32 (≈ 99 µM) | 32 (≈ 99 µM) | 32 (≈ 99 µM) | 32 (≈ 99 µM) | 8 (≈ 24.8 µM) | 32 (≈ 99 µM) | 16 (≈ 49.5 µM) | 16 (≈ 49.5 µM) | – | – | – | – | – | – | –
OC(Cn1cncn1)(Cn1cncn1)c1ccc(F)cc1F [FLUCONAZOLE] | 4 (≈ 13.1 µM) | – | 1 (≈ 3.27 µM) | – | – | – | – | – | – | – | – | – | – | – | – | – | – | –
CCn1cc(C(=O)O)c(=O)c2cc(F)c(N3CCNCC3)cc21 [NORFLOXACIN] | – | 4 (≈ 12.5 µM) | – | 8 (≈ 25.1 µM) | 16 (≈ 50.1 µM) | 4 (≈ 12.5 µM) | 16 (≈ 50.1 µM) | 2 (≈ 6.26 µM) | 1 (≈ 3.13 µM) | 0.5 (≈ 1.57 µM) | 8 (≈ 25.1 µM) | – | – | – | – | – | – | –
